The source of these data is ChEMBL document CHEMBL1123591, “Synthetic analogues of tetrahydrobiopterin with cofactor activity for aromatic amino acid hydroxylases” (1987).

Substrate in series [1]: CCCOCC1CNc2nc(N)nc(O)c2N1
As to the kind of experiment: (§1) Tested in isolated enzyme assay for its cofactor activity against tryptophan hydroxylase (isolated from rat brain stem) expressed as Michaelis-Menten constant. The procedure, abridged:
(§2)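 The tryptophan hydroxylase source was a desalted 40000g supernatant of rat brain stem, with velocities expressed relative to tetrahydrobiopterin.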

Substrate in series [2]: COCC1CNc2nc(N)nc(O)c2N1
The description is as §1. The procedure, abridged: as §2

Substrate in series [3]: CC(O)C(O)C1CNc2nc(N)nc(O)c2N1
The description is as §1. The procedure, abridged: as §2

Substrate in series [4]: CC(C)OCC1CNc2nc(N)nc(O)c2N1
The description is as §1. The procedure, abridged: as §2

Substrate in series [5]: CCCCCCCCOCC1CNc2nc(N)nc(O)c2N1
Described as §1. The procedure, abridged: as §2

Substrate in series [6]: CCCCOCC1CNc2nc(N)nc(O)c2N1
Described as §1. An outline of the steps: as §2

Substrate in series [7]: CCOCC1CNc2nc(N)nc(O)c2N1
The description is as §1. An outline of the steps:
as §2

Compound in series [8]: CC1CNc2nc(N)[nH]c(=O)c2N1
As to the kind of experiment: Tested in isolated enzyme assay for its cofactor activity against tryptophan hydroxylase (isolated from rat brain stem) expressed as Michaelis-Menten constant (calculated in the presence of platinum catalyst).

Substrate in series [9]: COCCOCC1CNc2nc(N)nc(O)c2N1
As to the kind of experiment: (§3) Tyrosine hydroxylase (isolated from bovine adrenal medulla) cofactor activity. The procedure, abridged:
(§4)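 Tyrosine hydroxylase was purified from bovine adrenal medulla by partial trypsin digestion, giving a model of the high-affinity form, then ammonium sulfate fractionation. Activity was measured as release of ³H₂O from L-(3,5-³H)tyrosine, with velocities expressed relative to tetrahydrobiopterin.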

Substrate in series [10]: CCCOCC1CNc2nc(N)nc(O)c2N1
The series is described as §3. An outline of the steps:
as §4

Substrate in series [11]: COCC1CNc2nc(N)nc(O)c2N1
The series is described as §3. The procedure, abridged:
as §4

Substrate in series [12]: CCCCCOCC1CNc2nc(N)nc(O)c2N1
The series is described as §3. An outline of the steps:
as §4

Substrate in series [13]: CC(C)COCC1CNc2nc(N)nc(O)c2N1
The description is as §3. An outline of the steps:
as §4

Substrate in series [14]: CC1(C)CNc2nc(N)nc(O)c2N1
Described as §3. The procedure, abridged:
as §4

Substrate in series [15]: CC(C)(C)OCC1CNc2nc(N)nc(O)c2N1
The series is described as §3. An outline of the steps:
as §4

Substrate in series [16]: CC(C)OCC1CNc2nc(N)nc(O)c2N1
The description is as §3. The procedure, abridged: as §4

Substrate in series [17]: CCCCCCCCOCC1CNc2nc(N)nc(O)c2N1
Described as §3. An outline of the steps: as §4

Substrate in series [18]: CCOCC1CNc2nc(N)nc(O)c2N1
The series is described as §3. An outline of the steps: as §4

Substrate in series [19]: CC1CNc2nc(N)[nH]c(=O)c2N1
The series is described as §3. The procedure, abridged:
as §4

For series [20], the target named is Tyrosine hydroxylase (Bos taurus). The series can be described thus: Tested in isolated enzyme assay for its cofactor activity against tyrosine hydroxylase (isolated from bovine adrenal medulla) expressed as Michaelis-Menten constant.
Substrate in series [21]: COCCOCC1CNc2nc(N)nc(O)c2N1
As to the kind of experiment: (§5) Tested in isolated enzyme assay for its cofactor activity against phenylalanine hydroxylase (isolated from rat liver) expressed as Michaelis-Menten constant. The procedure, abridged:
(§6)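 Phenylalanine hydroxylase was isolated from rat liver and purified on phenyl-Sepharose. Tyrosine formed was quantified by liquid chromatography with fluorescence detection, and velocities were expressed relative to tetrahydrobiopterin.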

Substrate in series [22]: CCCOCC1CNc2nc(N)nc(O)c2N1
Described as §5. The procedure, abridged:
as §6

Substrate in series [23]: COCC1CNc2nc(N)nc(O)c2N1
The description is as §5. The procedure, abridged:
as §6

Substrate in series [24]: CC(O)C(O)C1CNc2nc(N)nc(O)c2N1
Described as §5. An outline of the steps:
as §6

Substrate in series [25]: CC1(C)CNc2nc(N)nc(O)c2N1
Described as §5. The procedure, abridged:
as §6

Substrate in series [26]: CC(C)OCC1CNc2nc(N)nc(O)c2N1
The description is as §5. An outline of the steps: as §6

Substrate in series [27]: CCCCCCCCOCC1CNc2nc(N)nc(O)c2N1
The series is described as §5. The procedure, abridged: as §6

Substrate in series [28]: CCCCOCC1CNc2nc(N)nc(O)c2N1
The description is as §5. An outline of the steps: as §6

Substrate in series [29]: CCOCC1CNc2nc(N)nc(O)c2N1
Described as §5. The procedure, abridged: as §6

Substrate in series [30]: CC1CNc2nc(N)[nH]c(=O)c2N1
Described as §5. An outline of the steps: as §6

Values joined by “and” are separate entries in the source; they are usually repeats but may differ in a detail not shown here. Identical values can stand only once.

B1: Tryptophan 5-hydroxylase 1 (Rattus norvegicus), P09810 (protein)
chain: MIEDNKENKDHSSERGRVTLIFSLKNEVGGLIKALKIFQENHVNLLHIESRKSKRRNSEFEIFVDCDINREQLNDIFPLLKSHTTVLSVDSPDQLPEKEDVMETVPWFPKKISDLDFCANRVLLYGSELDADHPGFKDNVYRRRRKYFAELAMNYKHGDPIPKIEFTEEEIKTWGTIFRELNKLYPTHACREYLRNLPLLSKYCGYREDNVPQLEDVSNFLKERTGFSIRPVAGYLSPRDFLSGLAFRVFHCTQYVRHSSDPLYTPEPDTCHELLGHVPLLAEPSFAQFSQEIGLASLGASEETVQKLATCYFFTVEFGLCKQDGQLRVFGAGLLSSISELRHALSGHAKVKPFDPKVACKQECLITSFQDVYFVSESFEDAKEKMREFAKTVKRPFGVKYNPYTQSIQVLRDSKSITSAMNELRHDLDVVNDALARVSRWPSV
Take B1: the Km in series [1] came out at 92 µM; in [2], 33 µM; in series [3] it was 49 µM; in series [4], 129 µM; in [5] it was 11 µM; in [6], 84 µM. The Km was 44 µM in [7] and 355 µM in [8].

B2: Tyrosine 3-monooxygenase (Bos taurus), P17289 (protein)
chain: MPTPNAASPQAKGFRRAVSELDAKQAEAIMSPRFVGRRQSLIQDARKEREKAEAAASSSESAEAAAWLERDGEAVLTLLFALPPTRPPALTRAIKVFETFEAHLHHLETRPAQPLRAGSPPLECFVRCEVPGPVVPALLSALRRVAEDVRAAGESKVLWFPRKVSELDKCHHLVTKFDPDLDLDHPGFSDQAYRQRRKLIAEIAFQYKQGDPIPHVEYTAEETATWKEVYSTLRGLYPTHACREHLEAFELLERFCGYREDRIPQLEDVSRFLKERTGFQLRPAAGLLSARDFLASLAFRVFQCTQYIRHASSPMHSPEPECCHELLGHVPMLADRTFAQFSQDIGLASLGVSDEEIEKLSTLYWFTVEFGLCKQNGEVKAYGAGLLSSYGELLHSLSEEPEIRAFDPDAAAVQPYQDQTYQPVYFVSESFSDAKDKLRSYASRIQRPFSVKFDPYTLAIDVLDSPHAIRHALDGVQDEMQALAHALNAIS
For the protein B2, the Km is 200 µM in series [9]; 28 µM and 22 µM in series [10]; 84 µM in series [11]; 65 µM in series [12]; 80 µM in series [13]; 77 µM and 105 µM in series [14]. Moreover, the Km in series [15] is 120 µM; in series [16], 45 µM and 55 µM; in [17], 44 µM; in series [18] it was 52 µM and 23 µM; in series [19] it was 133 µM and 51 µM; in series [20], 22 µM.

B3: Phenylalanine-4-hydroxylase (Rattus norvegicus), P04176 (protein)
chain: MAAVVLENGVLSRKLSDFGQETSYIEDNSNQNGAISLIFSLKEEVGALAKVLRLFEENDINLTHIESRPSRLNKDEYEFFTYLDKRTKPVLGSIIKSLRNDIGATVHELSRDKEKNTVPWFPRTIQELDRFANQILSYGAELDADHPGFKDPVYRARRKQFADIAYNYRHGQPIPRVEYTEEEKQTWGTVFRTLKALYKTHACYEHNHIFPLLEKYCGFREDNIPQLEDVSQFLQTCTGFRLRPVAGLLSSRDFLGGLAFRVFHCTQYIRHGSKPMYTPEPDICHELLGHVPLFSDRSFAQFSQEIGLASLGAPDEYIEKLATIYWFTVEFGLCKEGDSIKAYGAGLLSSFGELQYCLSDKPKLLPLELEKTACQEYSVTEFQPLYYVAESFSDAKEKVRTFAATIPRPFSVRYDPYTQRVEVLDNTQQLKILADSINSEVGILCNALQKIKS
Consider B3, for which the Km in series [21] was found to be 65 µM; in series [22] it was 16 µM; in series [23], 17 µM; in [24] it was 5.5 µM; in [25] it was 29 µM; in series [26], 9 µM. In addition, the Km in series [27] turned out to be 1 µM; in series [28] it was 21 µM; in [29], 21 µM; in series [30], 21 µM.
